Values after ≈ are worked out from the molar mass of the structure shown.
Assays:
Format in all cases: functional
Phytophthora nicotianae = assay: Antifungal activity against Phytophthora parasitica assessed as inhibition of mycelium growth at 50 ug/ml relative to control
How it was run: (§1)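 Mycelial growth inhibition on mycelial disks, compared with untreated control, using colony diameters: (control − treatment)/(control − disk diameter) × 100. Run twice, four replicates each.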

Botrytis cinerea = assay: Antifungal activity against Botryotinia fuckeliana assessed as inhibition of mycelium growth at 50 ug/ml relative to control; how it was run: as §1
Cytospora mali = assay: Antifungal activity against Valsa mali assessed as inhibition of mycelium growth at 50 ug/ml relative to control; how it was run: as §1
[1] = system: Bursaphelenchus xylophilus; assay: Nematicidal activity against Bursaphelenchus xylophilus assessed as mortality at 200 mg/L after 72 hr relative to control
How it was run: (§2)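 Compounds dissolved in acetone and diluted with distilled water to a 200 mg L-1 working solution. Distilled water served as blank, triplicate. Mortality counted at 24, 48 and 72 h, then corrected against the negative control with Abbott's formula.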

[2] = system: Bursaphelenchus xylophilus; assay: Nematicidal activity against Bursaphelenchus xylophilus assessed as mortality at 200 mg/L after 48 hr relative to control; how it was run: as §2
Rhizoctonia solani = assay: Antifungal activity against Rhizoctonia solani assessed as inhibition of mycelium growth at 50 ug/ml relative to control; how it was run: as §1
[3] = system: Colletotrichum lindemuthianum; assay: Antifungal activity against Colletotrichum lindemuthianum assessed as inhibition of mycelium growth at 50 ug/ml relative to control; how it was run: as §1
Sclerotinia sclerotiorum = assay: Antifungal activity against Sclerotinia sclerotiorum assessed as inhibition of mycelium growth at 50 ug/ml relative to control; how it was run: as §1
[4] = system: Bursaphelenchus xylophilus; assay: Nematicidal activity against Bursaphelenchus xylophilus assessed as mortality at 200 mg/L after 24 hr relative to control; how it was run: as §2
[5] = system: Bursaphelenchus xylophilus; assay: Nematicidal activity against Bursaphelenchus xylophilus assessed as mortality after 24 hr; conditions: read-out: LD50 (the source's name)
[6] = system: Bursaphelenchus xylophilus; assay: Nematicidal activity against Bursaphelenchus xylophilus assessed as mortality after 48 hr; conditions: read-out: LD50 (the source's name)
[7] = system: Bursaphelenchus xylophilus; assay: Nematicidal activity against Bursaphelenchus xylophilus assessed as mortality after 72 hr; conditions: read-out: LD50 (the source's name)

Structure (SMILES) | inhibition at 50 µg/mL (Phytophthora nicotianae) | inhibition at 50 µg/mL (Botrytis cinerea) | inhibition at 50 µg/mL (Cytospora mali) | Activity [1] | Activity [2] | inhibition at 50 µg/mL (Rhizoctonia solani) | inhibition at 50 µg/mL [3] | inhibition at 50 µg/mL (Sclerotinia sclerotiorum) | Activity [4] | LC50 [5] | LC50 [6] | LC50 [7]
CCc1ccc(/C(=C/C(=O)NCCc2ccc(O)cc2)c2ccnc(Cl)c2)cc1 | 28.2% | 37% | 24% | 43.97% | 33.6% | 67.7% | 24.6% | 17% | 14.73% |  |  | 
Cc1ccc(/C(=C/C(=O)NCCc2ccc(O)cc2)c2ccnc(Cl)c2)cc1C | -18.5% | 54% | -6.3% | 23.99% | 14.86% | 91% | 35.8% | 44% | 3.97% |  |  | 
Cc1ccc(/C(=C/C(=O)NCCc2ccc(O)cc2)c2ccnc(Cl)c2)c(C)c1 | -25% | 38% | 26% | 54.16% | 44.71% | 13.6% | 21.6% | 27% | 12.22% |  |  | 
CC(C)(C)c1ccc(/C(=C/C(=O)NCCc2ccc(O)cc2)c2ccnc(Cl)c2)cc1 | -13.7% | 50% | -7.8% | 31.44% | 27.76% | 9.03% | 39.5% | 29% | 21.17% |  |  | 
Cc1ccc(/C(=C/C(=O)NCCc2ccccc2)c2ccncc2)cc1 | -17.7% | 43% | 36% | 18.11% | 14.86% | 15.5% | 32.8% | 16% | 9.34% |  |  | 
CCc1ccc(/C(=C/C(=O)NCCc2ccccc2)c2ccncc2)cc1 | 5.65% | 48% | 30% | 8.71% | 8.23% | 9.68% | 37.3% | 45% | 7.56% |  |  | 
Cc1ccc(/C(=C/C(=O)NCCc2ccccc2)c2ccncc2)cc1C | -9.68% | 15% | 18% | 49.07% | 47.67% | 3.87% | 17.2% | 2.7% | 28.7% |  |  | 
COc1ccc(CCNC(=O)/C=C(\c2ccncc2)c2ccc(C)c(C)c2)cc1OC | -14.5% | 52% | 68% | 19.29% | 16.33% | 5.81% | 28.4% | 11% | 13.65% |  |  | 
Cc1ccc(/C(=C/C(=O)NCCc2ccc(O)cc2)c2ccncc2)cc1 | -17.7% | 47% | -2.3% | 19.29% | 16.7% | 10.3% | 28.4% | 5.3% | 8.27% |  |  | 
Cc1ccc(/C(=C/C(=O)NCCc2ccc(O)cc2)c2ccncc2)cc1C | 14.5% | 64% | -2.3% | 32.22% | 22.6% | 16.1% | 38.8% | 27% | 11.86% |  |  | 
Cc1ccc(/C(=C/C(=O)NCCc2ccccc2)c2ccnc(Cl)c2)cc1 | 24.4% | 44% | 48% | 35.35% | 28.13% | 93.9% | 59.7% | 37% | 15.8% |  |  | 
CCc1ccc(/C(=C/C(=O)NCCc2ccccc2)c2ccnc(Cl)c2)cc1 | 26.8% | 50% | 20% | 67.87% | 26.29% | 22.4% | 34.3% | 44% | 17.95% | 301 µg/mL (≈ 769 µM) | 174 µg/mL (≈ 445 µM) | 114 µg/mL (≈ 291 µM)
Cc1ccc(/C(=C/C(=O)NCCc2ccccc2)c2ccnc(Cl)c2)cc1C | 1.61% | 67% | 52% | 45.15% | 21.49% | 76.8% | 56% | 72% | 14.73% | 430 µg/mL (≈ 1100 µM) | 315 µg/mL (≈ 805 µM) | 252 µg/mL (≈ 646 µM)
Cc1ccc(/C(=C/C(=O)NCCc2ccccc2)c2ccnc(Cl)c2)c(C)c1 | 11.3% | 43% | 31% | 27.91% | 24.44% | 4.52% | 47% | 24% | 22.97% |  |  | 
COc1ccc(/C(=C/C(=O)NCCc2ccccc2)c2ccnc(Cl)c2)cc1 | -2.42% | 55% | -6.3% | 42.01% | 38.82% | 13.6% | 43.3% | 42% | 13.65% |  |  | 
COc1ccc(CCNC(=O)/C=C(/c2ccc(C)cc2)c2ccnc(Cl)c2)cc1OC | 0% | 59% | 42% | 43.97% | 38.45% | 82.6% | 55.2% | 42% | 13.29% | 305 µg/mL (≈ 699 µM) | 178 µg/mL (≈ 409 µM) | 126 µg/mL (≈ 289 µM)
COc1ccc(CCNC(=O)/C=C(\c2ccnc(Cl)c2)c2ccc(C)c(C)c2)cc1OC | 14.2% | 33% | 36% | 21.64% | 17.81% | 23.8% | 23.9% | 28% | 8.63% |  |  | 
COc1ccc(CCNC(=O)/C=C(\c2ccnc(Cl)c2)c2ccc(C)cc2C)cc1OC | 22.6% | 40% | 29% | 38.09% | 34.02% | 35.5% | 42.5% | 68% | 19.02% |  |  | 
COc1ccc(CCNC(=O)/C=C(/c2ccc(C(C)(C)C)cc2)c2ccnc(Cl)c2)cc1OC | -8.06% | 48% | 18% | 45.15% | 38.82% | 14.8% | 22.4% | 53% | 4.33% |  |  | 
Cc1ccc(/C(=C/C(=O)NCCc2ccc(O)cc2)c2ccnc(Cl)c2)cc1 | -18.5% | 33% | 29% | 14.2% | 12.65% | 72.9% | 16.4% | 29% | 7.56% |  |  | 
CO/C=C(/C(=O)OC)c1ccccc1Oc1cc(Oc2ccccc2C#N)ncn1 [AZOXYSTROBIN] | 37.9% | 80% | 92% |  |  | 89% |  | 100% |  |  |  | 
COC(=O)Nc1nc2ccccc2[nH]1 [CARBENDAZIM] | 14.5% | 38% | 100% |  |  | 100% | 82.1% | 100% |  |  |  | 
N#Cc1c(Cl)c(Cl)c(Cl)c(C#N)c1Cl [CHLOROTHALONIL] | 63.7% | 95% | 88% |  |  | 75.5% |  | 70% |  |  |  | 
CN(/C=C\c1ccccc1)C(=O)/C=C/c1ccccc1 [LANSIUMAMIDE B] |  |  |  | 100% | 100% |  |  |  | 100% | 8.38 µg/mL (≈ 31.8 µM) | 6.36 µg/mL (≈ 24.2 µM) | 5.38 µg/mL (≈ 20.4 µM)
CC(C)(C)c1ccc(/C(=C/C(=O)N2CCOCC2)c2ccnc(Cl)c2)cc1 [PYRIMORPH] |  |  |  |  |  | 97.2% |  | 79% |  |  |  | 

— ChEMBL document CHEMBL3046278, “Design, synthesis and antifungal/insecticidal evaluation of novel cinnamide derivatives” (2011)
